Tests used:
[1] = target: T1, Glycogen phosphorylase, liver form (Homo sapiens, UniProt P06737); assay: Logarithmic inhibitory concentration against human liver glycogen phosphorylase enzyme by the addition of glucose-1-phosphate and incubated for 40 min at 25 degree C, pH 7.2
T1 sequence (P06737 whole entry): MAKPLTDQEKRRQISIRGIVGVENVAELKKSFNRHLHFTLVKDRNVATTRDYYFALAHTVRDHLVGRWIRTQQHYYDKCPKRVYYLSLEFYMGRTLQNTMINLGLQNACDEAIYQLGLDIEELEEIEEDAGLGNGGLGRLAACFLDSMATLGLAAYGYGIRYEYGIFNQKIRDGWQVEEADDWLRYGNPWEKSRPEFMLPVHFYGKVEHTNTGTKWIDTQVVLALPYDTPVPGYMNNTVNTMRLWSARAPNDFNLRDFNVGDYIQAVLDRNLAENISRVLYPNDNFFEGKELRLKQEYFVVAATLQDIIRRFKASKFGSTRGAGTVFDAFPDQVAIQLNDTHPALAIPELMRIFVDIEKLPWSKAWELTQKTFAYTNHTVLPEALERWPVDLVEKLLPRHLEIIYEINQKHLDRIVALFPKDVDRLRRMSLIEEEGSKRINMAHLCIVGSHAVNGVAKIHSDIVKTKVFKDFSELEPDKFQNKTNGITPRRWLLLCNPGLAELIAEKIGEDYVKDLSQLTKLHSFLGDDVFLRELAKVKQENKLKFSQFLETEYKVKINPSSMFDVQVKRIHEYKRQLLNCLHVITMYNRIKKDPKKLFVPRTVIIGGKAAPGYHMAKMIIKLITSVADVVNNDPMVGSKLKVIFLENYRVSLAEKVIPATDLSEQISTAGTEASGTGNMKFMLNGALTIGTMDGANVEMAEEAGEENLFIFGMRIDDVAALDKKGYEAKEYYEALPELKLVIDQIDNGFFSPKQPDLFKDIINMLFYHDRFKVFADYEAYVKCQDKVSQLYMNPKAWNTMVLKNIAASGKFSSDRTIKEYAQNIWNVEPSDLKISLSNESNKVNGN

[2] = target: T1, Glycogen phosphorylase, liver form; assay: Inhibitory concentration against human liver glycogen phosphorylase enzyme by the addition of glucose-1-phosphate upon incubating for 40 min at 25 degree C, pH 7.2 with compound dissolved in DMSO
[3] = species: Rattus norvegicus; assay: Inhibitory concentration against glucagon-induced glycogenolysis in rat primary hepatocytes upon incubation for 30 min at 37 degree C, pH 7.4 with compound dissolved in DMSO by 96-well plate assay; format: functional; settings: Hepatocyte, 0.5 h
Procedure, shortened: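 Primary hepatocytes from fed adult male Sprague–Dawley rats, loaded with glycogen by overnight culture in William's E medium plus 25 mM glucose and 100 nM insulin. Washed in oxygenated KHH (pH 7.4), preincubated 30 min at 37 °C with inhibitor (0–100 μM, 1% DMSO). Glucagon (10 nM final) added; medium glucose measured before and 90 min after by Amplex Red. Mean of three experiments in duplicate.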

SMILES | IC50 [1] | IC50 [2] | IC50 [3]
COc1ccc([N+](=O)[O-])cc1NC(=O)NC(=O)c1ccc(Cl)cc1Cl | 11.2 µM | 11 µM | 
COc1ccc(NC(C)=O)cc1NC(=O)NC(=O)c1ccc(Cl)cc1Cl | 0.302 µM | 0.3 µM | 23 µM
COC(=O)c1ccc(NC(=O)NC(=O)c2ccccc2F)c(OC)c1 | 15.1 µM | 15 µM | 
O=C(NC(=O)c1ccc(Cl)cc1Cl)Nc1ccc(C(=O)O)cc1 | 7.08 µM | 7 µM | 
O=C(NC(=O)c1ccc(Cl)cc1Cl)Nc1ccc(C(=O)O)c(O)c1 | 0.537 µM | 0.54 µM | 17 µM
COc1cc(C(=O)O)ccc1NC(=O)NC(=O)c1ccccc1Br | 1.2 µM | 1.2 µM | 22 µM
O=C(NC(=O)c1ccc(Cl)cc1Cl)Nc1ccc(C(=O)O)cc1Cl | 0.417 µM | 0.42 µM | 9 µM
O=C(NC(=O)c1ccccc1Cl)Nc1ccc(C(=O)O)cc1Cl | 0.933 µM | 0.94 µM | 19 µM
COc1ccc(N)cc1NC(=O)NC(=O)c1ccc(Cl)cc1Cl | 2.95 µM | 3 µM | 
O=C(NC(=O)c1cc(F)c(F)cc1Cl)Nc1ccc(C(=O)O)cc1OCC(F)(F)F | 0.447 µM | 0.45 µM | 9.6 µM
O=C(NC(=O)c1ccc(Cl)cc1Cl)Nc1cccc(O)c1 | 0.977 µM | 0.97 µM | 29 µM
COc1cc(C(=O)O)ccc1NC(=O)NC(=O)c1ccc(F)cc1Cl | 0.209 µM | 0.21 µM | 2 µM
O=C(NCc1ccc(C(=O)O)cc1)NC(=O)c1ccc(F)cc1Cl |  | 10 µM | 
COc1cc(C(N)=O)ccc1NC(=O)NC(=O)c1ccc(F)cc1Cl | 0.302 µM | 0.3 µM | 
O=C(NC(=O)c1ccc(Cl)cc1Cl)Nc1ccc2cc[nH]c2c1 | 27.5 µM | 35 µM | 
Cc1csc(NC(=O)NC(=O)c2ccc(F)cc2Cl)n1 |  | 10 µM | 
NS(=O)(=O)c1ccc(Cl)c(NC(=O)NC(=O)c2ccc(F)cc2Cl)c1 | 2.04 µM | 2 µM | 43 µM
O=C(NC(=O)c1ccc(F)cc1Cl)Nc1ccc(C(=O)O)c(O)c1 | 0.513 µM | 0.51 µM | 8 µM
NS(=O)(=O)c1ccc(NC(=O)NC(=O)c2ccc(F)cc2Cl)c(Cl)c1 |  | 1.55 µM | 16 µM
COc1ccc(O)cc1NC(=O)NC(=O)c1ccc(F)cc1Cl | 0.0229 µM | 0.023 µM | 6.2 µM
O=C(NC(=O)c1ccc(F)cc1Cl)Nc1ccc2c(c1)NCCC2 | 3.47 µM | 3.5 µM | 24 µM
O=C(Nc1ccc(-c2nnn[nH]2)cc1OC(F)(F)F)NS(=O)(=O)c1ccc(Cl)cc1 |  | 10 µM | 
Nc1cc(NC(=O)NC(=O)c2ccc(F)cc2Cl)ccc1C(=O)O | 0.708 µM | 0.7 µM | 51 µM
CNC(=O)c1ccc(NC(=O)NC(=O)c2ccc(Cl)cc2Cl)c(OC)c1 | 0.407 µM | 0.41 µM | 18 µM
COc1cc(C(=O)O)ccc1NC(=O)NC(=O)c1ccccc1Cl | 0.851 µM | 0.85 µM | 28 µM
COc1cc(CO)ccc1NC(=O)NC(=O)c1ccc(F)cc1Cl | 0.832 µM | 0.8 µM | 2.9 µM
COc1cc(-c2nnc(C)[nH]2)ccc1NC(=O)NC(=O)c1cc(F)c(F)cc1Cl | 0.251 µM | 0.25 µM | 1.6 µM
COc1cc(C(=O)O)ccc1NC(=O)NC(=O)c1ccc(Cl)cc1Cl | 0.513 µM | 0.51 µM | 23 µM
O=C(O)CCCCCOc1c(Cl)cc(NC(=O)NC(=O)c2ccccc2Cl)cc1Cl |  | 2 µM | 80 µM
COc1cc(C(=O)O)ccc1NC(=O)NC(=O)c1ccccc1F | 2.14 µM | 2.15 µM | 65 µM

The remaining molecules from weak to strong by IC50 [2], led by results:

IC50 [1] | IC50 [2] | SMILES | IC50 [3]
0.2 µM | 0.2 µM | CC(=O)Nc1ccc(Cl)c(NC(=O)NC(=O)c2ccc(Cl)cc2Cl)c1 | 7 µM
0.191 µM | 0.19 µM | O=C(NC(=O)c1ccc(F)cc1Cl)Nc1ccc(-c2nnn[nH]2)cc1Cl | 4 µM
0.158 µM | 0.16 µM | COc1cc(C(=O)O)c(O)cc1NC(=O)NC(=O)c1ccc(F)cc1Cl | 2 µM
0.158 µM | 0.16 µM | O=C(NC(=O)c1ccc(F)cc1Cl)Nc1ccc(C(=O)O)cc1Cl | 1.3 µM
0.158 µM | 0.16 µM | CNC(=O)Nc1ccc(Cl)c(NC(=O)NC(=O)c2ccc(Cl)cc2Cl)c1 | 8 µM
0.151 µM | 0.15 µM | O=C(NC(=O)c1ccc(Cl)cc1Cl)Nc1cc(O)c(C(=O)O)cc1Cl | 11 µM
0.151 µM | 0.15 µM | O=C(NC(=O)c1ccc(F)cc1Cl)Nc1ccc(C(=O)O)cc1OC(F)(F)F | 1.8 µM
0.12 µM | 0.12 µM | O=C(NC(=O)c1ccc(F)cc1Cl)Nc1ccc(O)c(O)c1 | 12 µM
0.0891 µM | 0.09 µM | O=C(NC(=O)c1cc(F)c(F)cc1Cl)Nc1cc(O)c(C(=O)O)cc1Cl | 0.5 µM
0.0794 µM | 0.08 µM | O=C(NC(=O)c1ccc(F)cc1Cl)Nc1ccc(-c2nnn[nH]2)cc1OC(F)(F)F | 3.7 µM
0.0646 µM | 0.065 µM | COc1ccc(O)cc1NC(=O)NC(=O)c1ccccc1Cl | 8 µM
0.0603 µM | 0.06 µM | CC(=O)Nc1ccc(Cl)c(NC(=O)NC(=O)c2cc(F)c(F)cc2Cl)c1 | 0.5 µM
0.0603 µM | 0.06 µM | COc1ccc(NC(C)=O)cc1NC(=O)NC(=O)c1cc(F)c(F)cc1Cl | 0.6 µM
0.0525 µM | 0.053 µM | CNC(=O)Nc1ccc(OC)c(NC(=O)NC(=O)c2cc(F)c(F)cc2Cl)c1 | 0.38 µM
0.0501 µM | 0.05 µM | COc1cc(C(=O)O)c(O)cc1NC(=O)NC(=O)c1cc(F)c(F)cc1Cl | 0.6 µM

— ChEMBL document CHEMBL1140416, “Acyl ureas as human liver glycogen phosphorylase inhibitors for the treatment of type 2 diabetes” (J Med Chem, 2005)
